# Screening data: PubChem BioAssay, The Scripps Research Institute Molecular Screening Center
# MOR-DOR ag: agonists of OPRM1-OPRD1 heterodimerization, primary screen, cell-based, luminescence | Mu-type opioid receptor (Homo sapiens) + Delta-type opioid receptor (Homo sapiens), … | cells | activation, % at 9.3 µM | 0.3% of 340,000 active; in the data active means activation above about 18%;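 further: 0% = vehicle-treated cells and 100% = reference agonist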
# HTR5A inv ag: HTR5A inverse agonists in luminescence cell assay, primary screen, counter-screen for OPRM1-OPRD1 heterodimer inverse agonist project, full-deck HTS; HTR5A cell line, inverse agonism; inhibition, % at 9.3 µM; 5-hydroxytryptamine receptor 5A (Homo sapiens), P47898; 0.083% of 340,000 active; in the data active means inhibition mostly above about 23%, no sharp cut-off; inactive means mostly below about 18%;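 further: 0% = cells with DMSO and 100% = no-cell wells with DMSO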
# MC4R antag cAMP: MC4R antagonists of cAMP signaling, primary screen, cell-based, TR-FRET, antagonist arm of biased-ligand search; Melanocortin receptor 4 (Homo sapiens), P32245; MC4R-expressing cells, MTII-stimulated cAMP, LANCE TR-FRET; inhibition, % at 6.5 µM; 0.48% of 360,000 active; AID 540295, 2011;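 active means inhibition above its plate's cutoff, the mean of tested wells on that plate plus 3 SD, cut at about 29% in these data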;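 further: 0% = Melanotan II alone and 100% = Melanotan II plus saturating MCL0020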
#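 Assay system: human MC4R-expressing U2OS cells; reagent: Melanotan II stimulation of cells; dosing: 6.5 µM single dose; timing: compound 30 min, challenge 1 h, detection 1 h; signal: TR-FRET cAMP assay; replicates: one well per compound, no replicates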
# MOR-DOR inv ag: inverse agonists of MOR-DOR heterodimerization, primary screen, cell-based, luminescence. cell-based MOR-DOR heterodimer luminescence, inverse agonism. Mu-type opioid receptor (Homo sapiens) + Delta-type opioid receptor (Homo sapiens), …. inhibition, % at 9.3 µM. 0.21% of 340,000 active. AID 504357, 2011; in the data active means inhibition above about 22%, passing the limit was not always enough;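 further: 0% = cells with DMSO and 100% = wells without cells with DMSO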
# HTR5A ag: HTR5A agonists in luminescence cell assay, primary screen, counter-screen for OPRM1-OPRD1 heterodimer agonist project, full-deck HTS | activation, % at 9.3 µM | cell-based | 0.61% of 340,000 active; in the data active means activation mostly above about 9.5%, no sharp cut-off; inactive means mostly below about 7.6%;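 further: 0% = cells with vehicle only and 100% = reference agonist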
# MC4R barr agon: MC4R agonists recruiting beta-arrestin, primary screen, cell-based, luminescence, agonist arm of biased-ligand search; 0.98% of 360,000 active; activation, % at 8.9 µM; U2OS MC4R beta-arrestin complementation; percent of melanotan II response, DMSO zero; Melanocortin receptor 4 (Homo sapiens), P32245; AID 540308, 2011;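 active means activation above a per-plate cutoff, the mean activation of sample wells on that plate plus 3 SD, cut at about 8% in these data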
# MC4R barr conf: MC4R beta-arrestin agonists, retest, confirmation, cell-based, luminescence, U2OS | shares compounds with MC4R barr agon | U2OS MC4R beta-arrestin recruitment; scaled DMSO 0%, Melanotan II 100% | activation, % at 8.9 µM | 31% of 2,400 active | AID 602192, 2012;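 active means mean activation across replicates above the hit cutoff set in the earlier primary screen, cut at about 8% in these data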
# MOR DOR agonist: agonists of MOR-DOR heterodimerization, counter-screen for MC4R biased agonist project, cell-based, luminescence | shares compounds with MC4R barr agon | U2OS PathHunter beta-arrestin, beta-gal luminescence; percent of deltorphin B response, DMSO zero | activation, % at 9.2 µM | 5.8% of 2,400 active | AID 602194, 2012;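 active means mean activation across replicates exceeds the hit threshold derived in the earlier primary screen, cut at about 18% in these data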;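 further: 100% = deltorphin B at 0.9 µM final and 0% = DMSO alone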
# An asterisk follows results filed as active; nt = no result given. An excerpt weighted towards active compounds, which were near 2.4% of everything screened.
SMILES,MOR-DOR ag,HTR5A inv ag,MC4R antag cAMP,MOR-DOR inv ag,HTR5A ag,MC4R barr agon,MC4R barr conf,MOR DOR agonist
O=C(NCCc1csc(-c2ccccc2)n1)c1c(F)cccc1F,-2,-12,14,11,-2,1,nt,nt
Cc1cc(C)cc(NC(=O)Nc2ccc(NC(=O)c3ccccc3O)cc2)c1,17,-31,18,-86,8,16*,6,13
CN(C)S(=O)(=O)c1cccc(-c2nnc3n2CCCCC3)c1,-3,10,1,16,3,-2,nt,nt
Nc1c(-c2cccs2)cnn1-c1nc(-c2ccc(Cl)cc2Cl)cs1,0,8,-1,2,-3,19*,21*,3
CCOc1[nH]n(-c2ccccc2)c(=O)c1C=Nc1ccc(C)cc1,-1,-7,1,6,-1,1,nt,nt
CCC(=O)NCc1cc(-c2nn(C)c(=O)c3ccccc23)ccc1C,-1,-17,6,4,2,-1,nt,nt
COc1cc(/C=C2\C(=O)N(C)C(=S)N2C)ccc1O,2,7,-2,-11,-3,-3,nt,nt
Cc1ccc(/C=C2/Sc3ccc(C(=O)NCCN4CCOCC4)cc3NC2=O)cc1,-3,4,2,17,-1,-3,nt,nt
O=C(Nc1ccc2oc(-c3ccncc3)nc2c1)c1ccc2c(c1)OCCO2,1,-14,8,-6,4,23*,12*,2
Cc1cccc(NC(=S)NC(=O)C(c2ccccc2)c2ccccc2)n1,14,-27,-13,-60,11,33*,20*,7
O=C(NCc1ccc(F)cc1)c1cc2c(cc1Cl)N1CCCCCC1=NS2(=O)=O,0,21,0,1,1,0,nt,nt
C/C(=N\Nc1nc2ccccc2[nH]1)c1ccc2c(c1)OCCO2,1,3,5,-5,-1,9.8*,6,5
COCCN(C)C(=O)CC1C(=O)NCCN1CC(c1ccccc1)c1ccccc1 (stereo unspecified),-1,-7,7,4,3,-3,nt,nt
C=CC[C@@H](CC(=O)N[C@@H](CO)Cc1ccccc1)C(=O)N[C@@H](COC(=O)[C@@H](CC=C)CC(=O)OC(C)(C)C)Cc1c[nH]c2ccccc12,6,9,9,-28,-3,15*,3,5
O=C(c1cc(-c2ccc(O)cc2)on1)N1CCN(c2ccc(F)cc2)CC1,4,-10,11,-26,8,11*,-1,6
Cc1ccc(N2C(=O)N(CC(=O)NCc3ccc(Cl)cc3)C(=O)C2C)cc1 (stereo unspecified),-2,-18,3,9,-1,0,nt,nt
CC1Sc2ccc(C(=O)OCc3ccccc3Cl)cc2NC1=O (stereo unspecified),5,-27,12,-25,11,35*,3,6
COc1ccc(-c2nc3c(Br)c(N)c(Br)cc3o2)cc1,3,2,9,-17,-1,11*,8,4
CCOc1ccc(CNC(=O)CCc2cn(Cc3ccccc3)c3ccccc23)cc1,1,-9,4,-6,3,13*,10*,7
C=CCNC(=S)NNc1nc2c(c(=O)[nH]1)C1(CCCCC1)Cc1ccccc1-2,11,-39,6,-79,11,15*,-3,6
CC(=O)c1cccc(NC(=O)CNC(=O)c2sc3ccccc3c2Cl)c1,11,-18,9,-68,7,19*,24*,18*
Cc1ccc(/C=C/C(=O)Nc2sc3c(c2C#N)CCCC3)o1,4,1,-4,-32,-1,28*,-2,3
Cc1ccc(-c2csc(NC(=O)CSc3nnc4c(n3)[nH]c3ccccc34)n2)cc1,5,-49,-5,-28,13*,16*,3,7
Cc1nn(Cc2c(Cl)cccc2Cl)c(C)c1NC(=O)c1sc2ccccc2c1Cl,0,-2,1,0,2,45*,1,5
O=C(NC(c1ccccc1)c1ccsc1)C1CCN(CCOc2ccc(Cl)cc2Cl)CC1 (stereo unspecified),nt,nt,-1,nt,nt,54*,47*,9
SMILES,MOR-DOR ag,HTR5A inv ag,MC4R antag cAMP,MOR-DOR inv ag,HTR5A ag,MC4R barr agon,MC4R barr conf,MOR DOR agonist
Cc1sc2ncnc(SCC(=O)c3cccs3)c2c1C,3,-24,-1,-13,10,43*,4,6
Fc1cccc(Nc2nc(-c3ccncc3)nc3ccccc23)c1,9,-20,27,-51,6,12*,1,6
Cc1ccc(C)c(OCC(=O)Nc2nonc2NC(=O)COc2cc(C)ccc2C)c1,5,-25,-10,-28,-2,19*,7,7
Cc1ccc(S(=O)(=O)NCC(=O)OCC(=O)c2c(N)n(C)c(=O)n(C)c2=O)cc1,3,-3,21,-15,1,0,nt,nt
CCCCn1c(N)c(N(CC(C)C)C(=O)CCCn2c(=O)oc3ccccc32)c(=O)[nH]c1=O,1,-7,3,-6,-6,0,nt,nt
CSc1ccccc1OCc1cc(C(=O)N[C@H]2CCCCNC2=O)no1,-1,0,1,7,0,-1,nt,nt
Cc1cc(C)c(Cn2c(=O)n(CCCC(=O)NCc3ccco3)c(=O)c3sccc32)c(C)c1,7,-17,0,-45,3,33*,-1,7
Cc1ccc([C@H]2C[C@H](n3cc(COC(=O)c4ccccc4)nn3)[C@@H](O)CN2C(=O)c2cccs2)cc1,nt,nt,-4,nt,nt,0,nt,nt
Cc1cccc(N2C(=O)/C(=C/c3cccnc3)SC2=S)c1,0,-22,9,1,1,1,nt,nt
NN=C(c1cccc([N+](=O)[O-])c1)c1cccc([N+](=O)[O-])c1,nt,nt,22,nt,nt,1,nt,nt
CCn1ccc(C(=O)Nc2c(C)nn(Cc3c(F)c(F)c(F)c(F)c3F)c2C)n1,-2,8,2,10,-2,-2,nt,nt
CCn1c(C)nc2cc(C(=O)N3N=C(CCOC)CC3(O)C(F)(F)F)ccc21 (stereo unspecified),-2,3,10,13,-1,-3,nt,nt
CC1CCCCC1NC(=O)COC(=O)c1ccc2c(c1)NC(=O)CS2 (stereo unspecified),-2,0,-1,9,-4,-1,nt,nt
CCc1nnc(NC(=O)CSc2ncnc3c2oc2ccccc23)s1,-1,16,5,6,-1,-1,nt,nt
